Here are results for eleven compounds from ChEMBL document CHEMBL1949589, “Hydrophilic pyrazine dyes as exogenous fluorescent tracer agents for real-time point-of-care measurement of glomerular filtration rate” (J Med Chem, 2011).

Data set [1] is described as follows: Drug excretion in Sprague-Dawley rat urine after 6 hrs. The format is ADME. A digest of the protocol: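 Test agent (1 mL, 2 mM in PBS) given by tail vein to conscious restrained rats in metabolic cages, urine collected at 2, 4 and 6 h with cage washes; or to rats anesthetized with Inactin 100 mg/kg ip, tracheotomized, kept on 37 °C pad, with bladder urine drawn at 6 h. Urine level by HPLC with fluorescence detection against external standards; %ID from mass balance; mean ± SEM, n=3-6.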

Data set [2] is described as follows: Plasma protein binding in rat at 20 uM after 1 hr by HPLC analysis. The format is ADME, cell-free. The note with it: read-out: PPB (converted). In a few lines: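 20 μM compound in rat plasma, 37 °C for 1 h. Free fraction separated by 30 kDa MWCO centrifugal ultrafiltration and quantified by HPLC with fluorescence detection against external calibration standards.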

A further data set has as its system Rattus norvegicus. The data set can be described thus: Plasma clearance in Sprague-Dawley rat in presence of 70 mg/kg probenecid administered 10 mins prior to compound treatment. Conditions: in vivo; call rule not given here.
A short description of data set [3]: Terminal half life in Sprague-Dawley rat plasma […]. It counts as ADME, organism-based. The note with it: read-out: beta t1/2. A digest of the protocol:
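Male Sprague Dawley rats (330-380 g), Inactin ip, tracheotomized, with femoral vein dosing and femoral artery sampling catheters. Dose was 1 mL of 2 mM agent; about 200 μL blood taken at 0-120 min (10 points). Plasma measured by HPLC with fluorescence detection against external standards. Terminal-phase half-life from two-compartment modeling; mean ± SEM, n=4-8.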

A short description of data set [4]: Stability of the compound assessed as drug degradation by HPLC analysis. It counts as physicochemical.
The species entered for a further data set is Mus musculus. The data set can be described thus: Drug uptake in mouse bladder at 300 uL after 60 mins by real-time fluorescence analysis. The note with it: in vivo, 1 h.

The compound `Nc1nc(C(=O)NCC(O)CO)c(N)nc1C(=O)NCC(O)CO` (stereo not given) had a urinary excretion (% of injected dose) at 6 h in data set [1] of 61 % ID. The fraction unbound at 1 h, 20 µM in data set [2] was 0.98.

In data set [1], `CNC(=O)c1c(I)c(NC(C)=O)c(I)c(C(=O)O)c1I` [IOTHALAMIC ACID] registered a urinary excretion (% of injected dose) at 6 h of 80 % ID. Also, the fraction unbound at 1 h, 20 µM in data set [2] is 0.9. The CL entry in the data set with Rattus norvegicus was “Active”. In data set [3], the half-life came to 32 min.

In the case of `O=C(N[C@H](CO)C(=O)O)c1nc(NC[C@H](O)CO)c(C(=O)N[C@H](CO)C(=O)O)nc1NC[C@H](O)CO`, the urinary excretion (% of injected dose) at 6 h in data set [1] was 85 % ID. In data set [2], the fraction unbound at 1 h, 20 µM was 1. Also, the CL result in the data set on Rattus norvegicus is “Active”. Besides, the half-life in data set [3] is 20 min. Moreover, the Stability result in data set [4] is listed as “Stable”.

Regarding `CCCNc1nc(C(=O)N[C@H](CO)C(=O)O)c(NCCC)nc1C(=O)N[C@H](CO)C(=O)O`, the fraction unbound at 1 h, 20 µM in data set [2] is 0.26.

With `O=C(NCC(O)CO)c1nc(NC[C@H](O)CO)c(C(=O)NCC(O)CO)nc1NC[C@H](O)CO` (stereo not given in full), in data set [1], the urinary excretion (% of injected dose) at 6 h came out at 88 % ID. Also, the fraction unbound at 1 h, 20 µM in data set [2] was 0.94. Moreover, the CL entry in the data set with Rattus norvegicus is “Active”. The Drug uptake result in the data set listed under Mus musculus is reported as “Active”. The half-life in data set [3] worked out at 19 min. Further, in data set [4], the Stability result is “Stable”.

In turn, `Nc1nc(C(=O)N[C@H](CC(=O)O)C(=O)O)c(N)nc1C(=O)N[C@H](CC(=O)O)C(=O)O` yielded a urinary excretion (% of injected dose) at 6 h in data set [1] of 61 % ID. Further, the fraction unbound at 1 h, 20 µM in data set [2] is 1.

In turn, `O=C(NCC(O)CO)c1nc(NC[C@@H](O)CO)c(C(=O)NCC(O)CO)nc1NC[C@@H](O)CO` (stereo not given in full) showed a urinary excretion (% of injected dose) at 6 h in data set [1] of 87 % ID. Also, in data set [2], the fraction unbound at 1 h, 20 µM was 0.96.

With `Nc1nc(C(=O)N[C@H](CO)C(=O)O)c(N)nc1C(=O)N[C@H](CO)C(=O)O` [RELMAPIRAZIN], the urinary excretion (% of injected dose) at 6 h in data set [1] is 90 % ID. Moreover, in data set [2], the fraction unbound at 1 h, 20 µM was 1. The CL entry in the data set on Rattus norvegicus is “Active”. Also, the half-life in data set [3] was 29 min. In addition, in data set [4], the Stability entry was “Stable”.

`Nc1nc(C(=O)N[C@@H](CO)C(=O)O)c(N)nc1C(=O)N[C@@H](CO)C(=O)O` displayed a urinary excretion (% of injected dose) at 6 h in data set [1] of 82 % ID. Moreover, the fraction unbound at 1 h, 20 µM in data set [2] is 1. Further, the CL entry in the data set on Rattus norvegicus is “Not Active”. Further, the half-life in data set [3] is 36 min. The Stability result in data set [4] was “Stable”.

Regarding `Nc1nc(C(=O)NCCO)c(N)nc1C(=O)NCCO`, the fraction unbound at 1 h, 20 µM in data set [2] was 0.88.

Regarding `NC(=O)c1nc(NC[C@H](O)CO)c(C(N)=O)nc1NC[C@H](O)CO`, the urinary excretion (% of injected dose) at 6 h in data set [1] is 25 % ID. For the same compound, the fraction unbound at 1 h, 20 µM in data set [2] was 0.85.
